Measured values as given in ChEMBL document CHEMBL1667766, “Synthesis of elastin based peptides conjugated to benzisoxazole as a new class of potent antimicrobials--A novel approach to enhance biocompatibility” (2011).
Values after ≈ are worked out from the molar mass of the structure shown. *1 amine or outer side, *2 acyl side, *3 side chain or, on linkers, in order; H or OH if unused. Where a SMILES comes first, the peptide text is derived from it. [ ]: non-standard residue; d: D form. The star is where a group is joined. X2 = CC(C)[C@H](N[*:1])C(=O)NC(=O)[*:2]; X1 = Fc1ccc2c(C3CCN(*)CC3)noc2c1; Boc = CC(C)(C)OC(=O)*; OcHex = C1CCC(O*)CC1

Columns and labels:
Format in all cases: functional
Staphylococcus [1] = assay: Antimicrobial activity against coagulase positive Staphylococcus after 24 hrs by agar well diffusion method
Outline: (§1)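 Bacteria grown in nutrient broth at 37 °C for 24 h, subcultured in 25 mL broth at room temperature, then spread on nutrient agar. Wells (6 mm cork borer) filled with 0.1 mL test solution in DMSO, prepared from a 1 mg/mL stock. Amoxicillin as reference, DMSO as negative control. Plates kept 24 h at 37 °C; inhibition zone measured in mm.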

Klebsiella pneumoniae [2] = assay: Antimicrobial activity against Klebsiella pneumoniae after 24 hrs by agar well diffusion method; outline: as §1
Xanthomonas oryzae [3] = assay: Antimicrobial activity against Xanthomonas oryzae after 24 hrs by agar well diffusion method
Escherichia coli [4] = assay: Antimicrobial activity against Escherichia coli after 24 hrs by agar well diffusion method; outline: as §1
Xanthomonas oryzae [5] = assay: Antimicrobial activity against Xanthomonas oryzae after 72 hrs by microdilution method
Fusarium oxysporum [6] = assay: Antifungal activity against Fusarium oxysporum after 72 hrs by microdilution method
Aspergillus niger [7] = assay: Antifungal activity against Aspergillus niger after 72 hrs by microdilution method
Klebsiella pneumoniae [8] = assay: Antimicrobial activity against Klebsiella pneumoniae after 72 hrs by microdilution method
Aspergillus flavus [9] = assay: Antifungal activity against Aspergillus flavus after 24 hrs by agar well diffusion method
Outline: (§2)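 Fungi subcultured in 25 mL nutrient broth for one day to give inoculum, then spread on solidified Sabouraud agar. Wells punched with a 6 mm cork borer and filled with 0.1 mL test solution in DMSO, prepared from a 1 mg/mL stock. Bavistin as reference, DMSO as negative control. Read-out is inhibition zone diameter (mm).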

Staphylococcus [10] = assay: Antimicrobial activity against coagulase positive Staphylococcus after 72 hrs by microdilution method
Escherichia coli [11] = assay: Antimicrobial activity against Escherichia coli after 72 hrs by microdilution method
Fusarium oxysporum [12] = assay: Antifungal activity against Fusarium oxysporum after 24 hrs by agar well diffusion method; outline: as §2
Aspergillus flavus [13] = assay: Antifungal activity against Aspergillus flavus after 72 hrs by microdilution method
Aspergillus niger [14] = assay: Antifungal activity against Aspergillus niger after 24 hrs by agar well diffusion method; outline: as §2

SMILES	inhibition zone (IZ) (Staphylococcus [1]) [mm]	inhibition zone (IZ) (Klebsiella pneumoniae [2]) [mm]	inhibition zone (IZ) (Xanthomonas oryzae [3]) [mm]	inhibition zone (IZ) (Escherichia coli [4]) [mm]	MIC (Xanthomonas oryzae [5]) [µg/mL]	MIC (Fusarium oxysporum [6]) [µg/mL]	MIC (Aspergillus niger [7]) [µg/mL]	MIC (Klebsiella pneumoniae [8]) [µg/mL]	inhibition zone (IZ) (Aspergillus flavus [9]) [mm]	MIC (Staphylococcus [10]) [µg/mL]	MIC (Escherichia coli [11]) [µg/mL]	inhibition zone (IZ) (Fusarium oxysporum [12]) [mm]	MIC (Aspergillus flavus [13]) [µg/mL]	inhibition zone (IZ) (Aspergillus niger [14]) [mm]
N[C@@H](Cc1ccccc1)C(=O)N1CCC(c2noc3cc(F)ccc23)CC1.O=C(O)C(F)(F)F	9	10	11	14	15	21	18	16	11	18	20	14	22	16
CC(C)(C)OC(=O)NCC(=O)NCC(=O)N[C@@H](Cc1ccccc1)C(=O)N1CCC[C@H]1C(=O)O (Boc-GGFP-OH)	–	–	–	–	> 50	> 50	> 50	> 50	–	> 50	> 50	–	> 50	–
C[C@H](NC(=O)CNC(=O)CNC(=O)OC(C)(C)C)C(=O)N1CCC[C@H]1C(=O)O (Boc-GGAP-OH)	–	–	–	–	> 50	> 50	> 50	> 50	–	> 50	> 50	–	> 50	–
CC[C@@H](C)[C@H](NC(=O)CNC(=O)CN)C(=O)N1CCC[C@H]1C(=O)N1CCC(c2noc3cc(F)ccc23)CC1.O=C(O)C(F)(F)F	12	14	15	20	12	17	13	12	14	14	15	18	16	22
CC(C)[C@H](NC(=O)CNC(=O)[C@@H]1CCCN1C(=O)[C@H](Cc1ccccc1)NC(=O)CNC(=O)[C@H](CCC(=O)OC1CCCCC1)NC(=O)CNC(=O)OC(C)(C)C)C(=O)NCC(=O)N[C@H](C(=O)N1CCC[C@H]1C(=O)NCC(=O)N[C@H](C(=O)NCC(=O)N[C@H](C(=O)N1CCC[C@H]1C(=O)NCC(=O)N[C@H](C(=O)NCC(=O)N[C@H](C(=O)N1CCC[C@H]1C(=O)NCC(=O)N[C@@H](Cc1ccccc1)C(=O)NCC(=O)N[C@@H](Cc1ccccc1)C(=O)N1CCC[C@H]1C(=O)NCC(=O)N[C@@H](Cc1ccccc1)C(=O)NCC(=O)N[C@@H](Cc1ccccc1)C(=O)N1CCC[C@H]1C(=O)O)C(C)C)C(C)C)C(C)C)C(C)C)C(C)C (Boc-GE(OcHex)GFPGVGVPGVGVPGVGVPGFGFPGFGFP-OH)	–	–	–	–	> 50	> 50	> 50	> 50	–	> 50	> 50	–	> 50	–
CC(C)[C@H](NC(=O)CNC(=O)[C@@H]1CCCN1C(=O)[C@H](Cc1ccccc1)NC(=O)CNC(=O)[C@H](Cc1ccccc1)NC(=O)CNC(=O)[C@@H]1CCCN1C(=O)[C@H](Cc1ccccc1)NC(=O)CNC(=O)[C@@H](NC(=O)CNC(=O)[C@@H]1CCCN1C(=O)[C@@H](NC(=O)NC(=O)[C@@H](NC(=O)CNC(=O)[C@@H]1CCCN1C(=O)[C@H](Cc1ccccc1)NC(=O)CNC(=O)[C@H](CCC(=O)OC1CCCCC1)NC(=O)CNC(=O)OC(C)(C)C)C(C)C)C(C)C)C(C)C)C(=O)NCC(=O)N[C@H](C(=O)N1CCC[C@H]1C(=O)NCC(=O)N[C@H](C(=O)NCC(=O)N[C@@H](Cc1ccccc1)C(=O)N1CCC[C@H]1C(=O)O)C(C)C)C(C)C (Boc-GE(OcHex)GFPG[X2]VPGVGFPGFGFPGVGVPGVGFP-OH)	–	–	–	–	> 50	> 50	> 50	> 50	–	> 50	> 50	–	> 50	–
N[C@@H](Cc1c[nH]c2ccccc12)C(=O)N1CCC(c2noc3cc(F)ccc23)CC1.O=C(O)C(F)(F)F	4	5	6	8	26	39	32	31	4	36	38	7	41	11
CC(C)(C)OC(=O)N[C@@H](Cc1c[nH]c2ccccc12)C(=O)O	–	–	–	–	> 50	> 50	> 50	> 50	–	> 50	> 50	–	> 50	–
NCC(=O)NCC(=O)N[C@@H](Cc1ccccc1)C(=O)N1CCC[C@H]1C(=O)N1CCC(c2noc3cc(F)ccc23)CC1.O=C(O)C(F)(F)F (H-GGFP-X1)	14	15	16	22	11	16	11	11	16	13	14	20	15	25
CC(C)[C@H](NC(=O)CNC(=O)[C@@H]1CCCN1C(=O)[C@H](Cc1ccccc1)NC(=O)CNC(=O)[C@H](CCC(=O)O)NC(=O)CN)C(=O)NCC(=O)N[C@H](C(=O)N1CCC[C@H]1C(=O)NCC(=O)N[C@H](C(=O)NCC(=O)N[C@H](C(=O)N1CCC[C@H]1C(=O)NCC(=O)N[C@H](C(=O)NCC(=O)N[C@H](C(=O)N1CCC[C@H]1C(=O)NCC(=O)N[C@@H](Cc1ccccc1)C(=O)NCC(=O)N[C@@H](Cc1ccccc1)C(=O)N1CCC[C@H]1C(=O)NCC(=O)N[C@@H](Cc1ccccc1)C(=O)NCC(=O)N[C@@H](Cc1ccccc1)C(=O)N1CCC[C@H]1C(=O)N1CCC(c2noc3cc(F)ccc23)CC1)C(C)C)C(C)C)C(C)C)C(C)C)C(C)C.O=C(O)C(F)(F)F (H-GEGFPGVGVPGVGVPGVGVPGFGFPGFGFP-X1)	20	17	18	15	9	4	3	9	32	11	10	31	3	36
N[C@@H](Cc1ccc(O)cc1)C(=O)N1CCC(c2noc3cc(F)ccc23)CC1.O=C(O)C(F)(F)F	4	4	5	7	29	41	34	34	3	39	40	6	43	10
CC(C)[C@H](NC(=O)CN)C(=O)NCC(=O)N[C@H](C(=O)N1CCC[C@H]1C(=O)N1CCC(c2noc3cc(F)ccc23)CC1)C(C)C.O=C(O)C(F)(F)F (H-GVGVP-X1)	15	17	17	23	10	10	8	8	17	10	11	21	9	27
CC(C)(C)OC(=O)NCC(=O)N[C@@H](Cc1ccccc1)C(=O)NCC(=O)N[C@@H](Cc1ccccc1)C(=O)N1CCC[C@H]1C(=O)O (Boc-GFGFP-OH)	–	–	–	–	> 50	> 50	> 50	> 50	–	> 50	> 50	–	> 50	–
CC[C@@H](C)[C@H](NC(=O)CNC(=O)CNC(=O)OC(C)(C)C)C(=O)N1CCC[C@H]1C(=O)O	–	–	–	–	> 50	> 50	> 50	> 50	–	> 50	> 50	–	> 50	–
CC1(C)S[C@@H]2[C@H](NC(=O)[C@H](N)c3ccc(O)cc3)C(=O)N2[C@H]1C(=O)O [AMOXICILLIN]	7	8	8	11	18 (≈ 49.3 µM)	–	–	20 (≈ 54.7 µM)	–	23 (≈ 62.9 µM)	24 (≈ 65.7 µM)	–	–	–
CC(C)[C@H](NC(=O)CNC(=O)OC(C)(C)C)C(=O)NCC(=O)N[C@H](C(=O)N1CCC[C@H]1C(=O)O)C(C)C (Boc-GVGVP-OH)	–	–	–	–	> 50	> 50	> 50	> 50	–	> 50	> 50	–	> 50	–
CC(C)(C)OC(=O)N[C@@H](Cc1ccccc1)C(=O)O	–	–	–	–	> 50	> 50	> 50	> 50	–	> 50	> 50	–	> 50	–
COC(=O)Nc1nc2ccccc2[nH]1 [CARBENDAZIM]	–	–	–	–	–	25 (≈ 131 µM)	22 (≈ 115 µM)	–	7	–	–	10	26 (≈ 136 µM)	12
